Measured values published in ChEMBL document CHEMBL4229322, “Antibacterial Paramagnetic Quinones from Actinoallomurus” (2017).
Values after ≈ are worked out from the molar mass of the structure shown. Active and inactive are the calls of the source. The rule behind the calls is not given here.

How the values were obtained:
Format in all cases: functional
Bacteroides fragilis = assay: Antimicrobial activity against Bacteroides fragilis ATCC 25285 by broth microdilution method
[1] = tested on: Staphylococcus haemolyticus; assay: Antimicrobial activity against methicillin-resistant Staphylococcus haemolyticus L1730 by broth microdilution method
In short: (§1)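 CLSI broth microdilution in Müller Hinton broth containing 20 mg/L CaCl2 and 10 mg/L MgCl2. Clinical isolates inoculated at 5 × 10^5 cfu/mL and incubated at 37 °C for 20−24 h. MIC read as the lowest inhibiting concentration.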

Pseudomonas aeruginosa = assay: Antimicrobial activity against Pseudomonas aeruginosa ATCC 27853 by broth microdilution method
Escherichia coli [2] = assay: Antimicrobial activity against hyperpermeable Escherichia coli G1640 by broth microdilution method
Escherichia coli [3] = assay: Antimicrobial activity against Escherichia coli ATCC 25922 by broth microdilution method
[4] = tested on: Lactobacillus delbrueckii; assay: Antimicrobial activity against Lactobacillus delbrueckii ATCC 4797 by broth microdilution method
Cutibacterium acnes = assay: Antimicrobial activity against Propionibacterium acnes ATCC 25476 by broth microdilution method
Moraxella catarrhalis = assay: Antimicrobial activity against Moraxella catarrhalis L3292 by broth microdilution method
Staphylococcus aureus [5] = assay: Antimicrobial activity against glycopeptide-intermediate resistant Staphylococcus aureus L3797 by broth microdilution method; in short: as §1
[6] = tested on: Staphylococcus haemolyticus; assay: Antimicrobial activity against methicillin-sensitive Staphylococcus haemolyticus L1729 by broth microdilution method
Staphylococcus aureus [7] = assay: Antimicrobial activity against glycopeptide-intermediate resistant Staphylococcus aureus L3798 by broth microdilution method; in short: as §1
Clostridioides difficile = assay: Antimicrobial activity against Clostridium difficile L4013 by broth microdilution method
Acinetobacter baumannii = assay: Antimicrobial activity against Acinetobacter baumannii ATCC 13637 by broth microdilution method
[8] = tested on: Mycolicibacterium smegmatis; assay: Antimicrobial activity against Mycobacterium smegmatis str. MC2 155 by broth microdilution method
Enterococcus faecium [9] = assay: Antimicrobial activity against VanA expressing Enterococcus faecium L569 by broth microdilution method
Haemophilus influenzae = assay: Antimicrobial activity against Haemophilus influenzae L3296 by broth microdilution method
[10] = tested on: Stenotrophomonas maltophilia; assay: Antimicrobial activity against Stenotrophomonas maltophilia L3030 by broth microdilution method
Escherichia coli [11] = assay: Antimicrobial activity against delta-tolC containing Escherichia coli L4242 by broth microdilution method
Staphylococcus aureus [12] = assay: Antimicrobial activity against methicillin-resistant Staphylococcus aureus L1400 by broth microdilution method; in short: as §1
Streptococcus pyogenes [13] = assay: Antimicrobial activity against Streptococcus pyogenes ATCC BAA 1407 by broth microdilution method
Enterococcus faecium [14] = assay: Antimicrobial activity against VanS expressing Enterococcus faecium L568 by broth microdilution method
Streptococcus pyogenes [15] = assay: Antimicrobial activity against Streptococcus pyogenes ATCC BAA 1402 by broth microdilution method
Staphylococcus aureus [16] = assay: Antimicrobial activity against methicillin-sensitive Staphylococcus aureus ATCC 6538P by broth microdilution method
Streptococcus pyogenes [17] = assay: Antimicrobial activity against Streptococcus pyogenes L49 by broth microdilution method

Compound | MIC (Bacteroides fragilis) | MIC [1] | MIC (Pseudomonas aeruginosa) | MIC (Escherichia coli [2]) | MIC (Escherichia coli [3]) | MIC [4] | MIC (Cutibacterium acnes) | MIC (Moraxella catarrhalis) | MIC (Staphylococcus aureus [5]) | MIC [6] | MIC (Staphylococcus aureus [7]) | MIC (Clostridioides difficile) | MIC (Acinetobacter baumannii) | MIC [8] | MIC (Enterococcus faecium [9]) | MIC (Haemophilus influenzae) | MIC [10] | MIC (Escherichia coli [11]) | MIC (Staphylococcus aureus [12]) | MIC (Streptococcus pyogenes [13]) | also measured
CN[C@H](CC(C)C)C(=O)N[C@H]1C(=O)N[C@@H](CC(N)=O)C(=O)N[C@H]2C(=O)N[C@H]3C(=O)N[C@H](C(=O)N[C@H](C(=O)O)c4cc(O)cc(O)c4-c4cc3ccc4O)[C@H](O)c3ccc(c(Cl)c3)Oc3cc2cc(c3O[C@@H]2O[C@H](CO)[C@@H](O)[C@H](O)[C@H]2O[C@H]2C[C@](C)(N)[C@H](O)[C@H](C)O2)Oc2ccc(cc2Cl)[C@H]1O [VANCOMYCIN] | 16 µg/mL (≈ 11 µM) | 128 µg/mL (≈ 88.3 µM) | 2 µg/mL (≈ 1.38 µM) | > 128 µg/mL | > 128 µg/mL | > 128 µg/mL | 0.25 µg/mL (≈ 0.173 µM) | 32 µg/mL (≈ 22.1 µM) | 8 µg/mL (≈ 5.52 µM) | 2 µg/mL (≈ 1.38 µM) | 8 µg/mL (≈ 5.52 µM) | 0.5 µg/mL (≈ 0.345 µM) | 128 µg/mL (≈ 88.3 µM) | > 128 µg/mL | > 128 µg/mL | > 128 µg/mL | 128 µg/mL (≈ 88.3 µM) | > 128 µg/mL |  |  | 
GENTAMICIN |  |  |  | 0.25 µg/mL | 0.25 µg/mL |  |  | 0.25 µg/mL |  |  |  |  | 0.125 µg/mL | 16 µg/mL |  | 128 µg/mL | 64 µg/mL | 0.25 µg/mL |  |  | 
CNc1cc(=O)c2c(O)c3c(=O)c4c5c(c(OC)cc4c(=O)c3cc2c1=O)C(=O)OC5 | Active | Active | Active | Active | Active | Active | Active | Active | Active | Active | Active | Active | Active | Active | Active | Active | Active | Active | Active | Active | MIC (Enterococcus faecium [14]): Active; MIC (Streptococcus pyogenes [15]): Active; MIC (Staphylococcus aureus [16]): Active; MIC (Streptococcus pyogenes [17]): Active
COc1cc2c(=O)c3cc4c(=O)c(OC)cc(=O)c4c(O)c3c(=O)c2c2c1C(=O)OC2 | Active | Active | Active | Active | Active | Active | Active | Active | Active | Active | Active | Active | Active | Active | Active | Active | Active | Active | Active | Active | MIC (Enterococcus faecium [14]): Active; MIC (Streptococcus pyogenes [15]): Active; MIC (Staphylococcus aureus [16]): Active; MIC (Streptococcus pyogenes [17]): Active
O=C1OCc2c1c(O)cc1c(=O)c3cc4c(=O)c(O)cc(=O)c4c(O)c3c(=O)c21 | > 16 µg/mL | > 16 µg/mL | > 16 µg/mL | > 16 µg/mL | > 16 µg/mL | > 16 µg/mL | > 16 µg/mL | > 16 µg/mL | > 16 µg/mL | > 16 µg/mL | > 16 µg/mL | > 64 µg/mL | > 16 µg/mL | > 16 µg/mL | > 16 µg/mL | > 16 µg/mL | > 16 µg/mL | > 16 µg/mL | > 16 µg/mL | 8 µg/mL (≈ 20.4 µM) | MIC (Enterococcus faecium [14]): > 16 µg/mL; MIC (Streptococcus pyogenes [15]): 8 µg/mL (≈ 20.4 µM); MIC (Staphylococcus aureus [16]): > 16 µg/mL; MIC (Streptococcus pyogenes [17]): 16 µg/mL (≈ 40.8 µM)
